Test results as given in ChEMBL document CHEMBL1147806, “Structure-activity relationship studies on UK-2A, a novel antifungal antibiotic from Streptomyces sp. 517-02. Part 5: Roles of the 9-membered dilactone-ring moiety in respiratory inhibition” (2006).
Values after ≈ are worked out from the molar mass of the structure shown.

How the values were obtained:
Rhodotorula mucilaginosa = test: Antifungal activity against Rhodotorula mucilaginosa IFO 0001; assay type: functional
Procedure, shortened: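 Compounds dissolved in DMF; MIC by serial 2-fold agar dilution on Sabouraud dextrose agar, read after 48 h cultivation at 25 °C.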

Bos taurus = species: Bos taurus; test: Respiratory inhibition in bovine heart submitochondrial particles; assay type: functional
Procedure, shortened: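 Bovine heart submitochondrial particles prepared by the Matsuno-Yagi and Hatefi method; uncoupler-stimulated respiration with 10 mM succinate as substrate, oxygen consumption followed by oxygen electrode at 25 °C.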

| SMILES | MIC (Rhodotorula mucilaginosa) | pI50 (Bos taurus) |
| --- | --- | --- |
| CCCCCCOC(=O)CC[C@H](NC(=O)c1cccc(NC=O)c1O)C(=O)OCCCCCC | > 100 mg/L | 7.1 |
| CCCCCCCCOC(=O)CC[C@H](NC(=O)c1nccc(OC)c1O)C(=O)OCCCCCCCC | > 100 mg/L | 5.7 |
| CCCCCCOC(=O)C[C@H](NC(=O)c1ccc(OC)c(OC)c1O)C(=O)OCCCCCC | > 100 mg/L | 4.9 |
| CCCC[C@H]1C(=O)O[C@H](C)[C@H](NC(=O)c2cccc(NC=O)c2O)C(=O)O[C@@H](C)[C@@H]1OC(=O)CC(C)C [ANTIMYCIN A3] | 0.39 mg/L (≈ 0.749 µM) | 7.4 |
| CCCCCCOC(=O)CC[C@H](NC(=O)c1nccc(OC)c1O)C(=O)OCCCCCC | 3.13 mg/L (≈ 6.71 µM) | 6 |
| CCCCCCOC(=O)C[C@H](NC(=O)c1cc(O)c(OC)c(OC)c1O)C(=O)OCCCCCC | 100 mg/L (≈ 201 µM) | 5 |
| CCCCCCCOC(=O)CC[C@H](NC(=O)c1nccc(OC)c1O)C(=O)OCCCCCCC | 50 mg/L (≈ 101 µM) |  |
| CCCCCOC(=O)CC[C@H](NC(=O)c1nccc(OC)c1O)C(=O)OCCCCC | 12.5 mg/L (≈ 28.5 µM) |  |
| COc1ccnc(C(=O)N[C@H]2COC(=O)[C@H](Cc3ccccc3)[C@@H](OC(=O)C(C)C)[C@H](C)OC2=O)c1O | < 0.1 mg/L | 6 |
| CCCCCCOC(=O)C[C@H](NC(=O)c1nccc(OC)c1O)C(=O)OCCCCCC | 100 mg/L (≈ 221 µM) |  |
| CCCCCCOC(=O)CC[C@@H](NC(=O)c1nccc(OC)c1O)C(=O)OCCCCCC | 100 mg/L (≈ 214 µM) |  |
